Measurements taken from ChEMBL document CHEMBL4000256, “Light-Regulated NO Release as a Novel Strategy To Overcome Doxorubicin Multidrug Resistance” (ACS Med Chem Lett, 2017).

Tests used:
[1] = Stability of the compound in pH 7.4 PBS at 100 uM incubated under dark condition for >0.5 hrs; type: physicochemical; settings: buffer, pH 7.4, 0.5 h
[2] = Stability of the compound in PBS with 3% DMSO; type: physicochemical; settings: buffer
H9c2 [3] = assay: Dark toxicity against rat H9c2 cells at 5 uM measured after 20 mins co-incubated with doxorubicin by spectrophotometric method; type: cell-based; settings: h9c2, 20 min
Procedure, shortened: (§1)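 Cells (M14 melanoma, human fibroblasts or rat H9c2 cardiomyocytes) kept 20 min at room temperature in PBS in the dark, with 5 μM compound, given alone or with equimolar 5 μM doxorubicin. Cytotoxicity read as extracellular LDH release. Triplicate measurements, n = 3.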

[4] = molecular target: T1, ATP-binding cassette sub-family C member 4 (Homo sapiens, UniProt O15439); assay: Inhibition of MRP4 in 7 mW/cm'2 irradiated human M14 cells assessed as reduction in ATPase activity at 5 uM measured after 20 mins in presence of doxorubicin by immunoblotting
T1 sequence (O15439 whole entry): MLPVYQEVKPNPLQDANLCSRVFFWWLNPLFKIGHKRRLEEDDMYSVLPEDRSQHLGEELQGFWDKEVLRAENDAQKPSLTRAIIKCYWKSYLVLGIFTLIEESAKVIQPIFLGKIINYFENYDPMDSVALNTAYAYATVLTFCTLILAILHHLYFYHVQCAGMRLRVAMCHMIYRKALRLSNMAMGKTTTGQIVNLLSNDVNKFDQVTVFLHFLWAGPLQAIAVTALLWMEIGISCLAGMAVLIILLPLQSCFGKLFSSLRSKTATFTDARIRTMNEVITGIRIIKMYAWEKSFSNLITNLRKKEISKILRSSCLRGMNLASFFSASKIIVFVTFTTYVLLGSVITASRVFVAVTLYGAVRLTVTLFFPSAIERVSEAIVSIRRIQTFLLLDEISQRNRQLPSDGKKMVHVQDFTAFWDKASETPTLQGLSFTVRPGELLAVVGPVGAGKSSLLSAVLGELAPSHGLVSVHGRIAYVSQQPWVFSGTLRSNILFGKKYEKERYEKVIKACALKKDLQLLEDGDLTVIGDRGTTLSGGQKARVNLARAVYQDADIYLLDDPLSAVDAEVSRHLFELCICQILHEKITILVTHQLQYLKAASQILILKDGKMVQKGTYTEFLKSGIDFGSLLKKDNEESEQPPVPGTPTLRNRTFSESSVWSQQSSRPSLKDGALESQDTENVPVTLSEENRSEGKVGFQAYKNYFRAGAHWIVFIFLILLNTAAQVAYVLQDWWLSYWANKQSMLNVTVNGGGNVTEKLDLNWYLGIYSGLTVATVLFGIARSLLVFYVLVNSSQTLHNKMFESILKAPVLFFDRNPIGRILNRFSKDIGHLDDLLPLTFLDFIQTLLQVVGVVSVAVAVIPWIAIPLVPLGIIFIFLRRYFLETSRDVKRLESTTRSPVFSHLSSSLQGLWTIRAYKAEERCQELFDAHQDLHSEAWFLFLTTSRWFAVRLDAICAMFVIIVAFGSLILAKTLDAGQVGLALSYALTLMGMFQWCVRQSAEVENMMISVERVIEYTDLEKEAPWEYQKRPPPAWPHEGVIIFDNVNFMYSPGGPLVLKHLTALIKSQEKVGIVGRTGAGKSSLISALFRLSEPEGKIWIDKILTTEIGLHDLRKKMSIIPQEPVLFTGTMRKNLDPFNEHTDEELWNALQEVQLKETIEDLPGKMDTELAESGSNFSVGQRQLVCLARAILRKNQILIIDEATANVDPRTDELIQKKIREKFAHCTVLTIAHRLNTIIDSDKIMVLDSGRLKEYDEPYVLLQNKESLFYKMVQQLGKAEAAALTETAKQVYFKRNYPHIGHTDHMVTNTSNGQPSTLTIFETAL
Procedure, shortened: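 M14 melanoma cells held 20 min at room temperature in PBS under 400 nm light (7 mW/cm2) with 5 μM compound, alone or with equimolar doxorubicin. Transporter ATPase activity then measured; n = 3.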

[5] = molecular target: T1, ATP-binding cassette sub-family C member 4; assay: Inhibition of MRP4 in 7 mW/cm'2 irradiated human M14 cells assessed as nitration of tyrosine in MRP4 at 5 uM measured after 20 mins in presence of doxorubicin by immunoblotting
Procedure, shortened: (§2)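 M14 melanoma cells held 20 min at room temperature in PBS under 400 nm light (7 mW/cm2) with 5 μM compound, alone or with equimolar doxorubicin. Nitrated ABC transporters (Pgp, MRP1, MRP4, BCRP) detected by immunoblot.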

H9c2 [6] = assay: Cytotoxicity against 7 mW/cm'2 irradiated rat H9c2 cells at 5 uM coadministered with DOX measured after 20 mins by spectrophotometric method; type: cell-based; settings: h9c2, 20 min
Procedure, shortened: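 Cells (M14 melanoma, human fibroblasts or rat H9c2 cardiomyocytes) kept 20 min at room temperature in PBS under 400 nm light (7 mW/cm2), alone or with 5 μM compound, given alone or with equimolar 5 μM doxorubicin. Damage read as extracellular LDH release. Triplicate measurements, n = 3.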

M14 = assay: Dark toxicity in human M14 cells assessed as increase in LDH release at 5 uM measured after 20 mins by spectrophotometric method; type: cell-based; settings: m14, 20 min; procedure, shortened: as §1
Fibroblast = assay: Dark toxicity against human fibroblasts at 5 uM measured after 20 mins co-incubated with doxorubicin by spectrophotometric method; type: cell-based; procedure, shortened: as §1
[7] = molecular target: T2, Broad substrate specificity ATP-binding cassette transporter ABCG2 (Homo sapiens, UniProt Q9UNQ0); assay: Inhibition of BCRP in 7 mW/cm'2 irradiated human M14 cells assessed as nitration of tyrosine in BCRP at 5 uM measured after 20 mins in presence of doxorubicin by immunoblotting; procedure, shortened: as §2
T2 sequence (Q9UNQ0 whole entry): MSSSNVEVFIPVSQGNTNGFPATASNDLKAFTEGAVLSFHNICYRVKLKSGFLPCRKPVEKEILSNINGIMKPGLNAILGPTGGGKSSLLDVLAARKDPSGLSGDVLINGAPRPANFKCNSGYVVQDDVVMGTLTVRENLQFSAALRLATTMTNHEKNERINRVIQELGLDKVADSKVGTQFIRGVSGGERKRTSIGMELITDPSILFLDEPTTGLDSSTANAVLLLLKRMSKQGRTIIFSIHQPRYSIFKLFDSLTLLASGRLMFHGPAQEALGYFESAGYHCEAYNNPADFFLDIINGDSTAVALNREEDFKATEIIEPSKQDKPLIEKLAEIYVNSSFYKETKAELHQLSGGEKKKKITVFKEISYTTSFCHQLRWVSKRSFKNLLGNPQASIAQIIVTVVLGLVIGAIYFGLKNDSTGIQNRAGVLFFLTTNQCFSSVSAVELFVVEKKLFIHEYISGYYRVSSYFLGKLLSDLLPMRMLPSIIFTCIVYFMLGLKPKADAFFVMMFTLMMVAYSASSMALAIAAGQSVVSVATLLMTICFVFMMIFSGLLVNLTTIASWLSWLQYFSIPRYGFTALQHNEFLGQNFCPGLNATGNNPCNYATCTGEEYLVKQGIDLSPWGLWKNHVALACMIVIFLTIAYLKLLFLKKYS

Row | Stability [1] | Stability [2] | Compound | Activity (H9c2 [3]) | inhibition (INH) [4] | inhibition (INH) [5] | Activity (H9c2 [6]) | Activity (M14) | Activity (Fibroblast) | inhibition (INH) [7]
1 | Stable | Stable | COc1cccc2c1C(=O)c1c(O)c3c(c(O)c1C2=O)C[C@@](O)(C(=O)COC(=O)c1ccc(C(=O)NCCCNc2ccc([N+](=O)[O-])c(C(F)(F)F)c2)cc1)C[C@@H]3O[C@H]1C[C@H](N)[C@H](O)[C@H](C)O1.Cl | – | – | – | – | – | – | –
2 | – | – | NCCCNc1ccc([N+](=O)[O-])c(C(F)(F)F)c1 | Non-Toxic | Active | Active | Non-Toxic | Non-Toxic | Non-Toxic | Active
